{"source": "ChEMBL document CHEMBL1129543", "about": "“Synthesis and evaluation of N-(phenylacetyl)trifluoromethanesulfonamides as anticonvulsant agents” (J Med Chem, 1996)", "key": {"Mus musculus [1]": {"species": "Mus musculus", "experiment": "Time to peak toxicity was evaluated by Maximal electroshock seizure test in hours", "type": "functional"}, "Rattus norvegicus [2]": {"species": "Rattus norvegicus", "experiment": "Protective index (TD50/ED50) was determined against MES induced seizure in rat.", "type": "functional", "summary_of_the_method": "(§1)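 Oral dosing in 30% PEG 400: phase IV in mice (0.01 mL/g), phase VI in Sprague-Dawley rats (0.004 mL/g). ED50/TD50 found as in phase II, at the stated time of peak effect. MES current 50 mA in mice, 150 mA in rats. Toxicity by rotorod in mice; positional sense, gait and stance in rats. PI = TD50/ED50.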"}, "Rattus norvegicus [3]": {"species": "Rattus norvegicus", "experiment": "Protective index (TD50/ED50) was determined against scMet induced seizure in rat.", "type": "functional", "summary_of_the_method": "as §1"}, "Mus musculus [4]": {"test_system": "Mus musculus", "experiment": "Median effective dose was evaluated by Maximal electroshock seizure test through intraperitoneal administration", "type": "functional", "settings": "ip", "summary_of_the_method": "(§2)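 Phase II in mice, ip dosing in 30% PEG 400. Groups of 6-12 mice per dose until at least three points fall in 10-90% protection. […] MES: 50 mA, 0.2 s corneal. scMet: pentylenetetrazol 85 mg/kg sc.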"}, "Mus musculus [5]": {"test_system": "Mus musculus", "experiment": "Anti-seizure activity was evaluated by Subcutaneous pentylenetetrazole seizure test at dose 100 mg/kg after 0.5 hours; +++ denotes antiseizure activity", "type": "functional, organism-based", "design": "dose 100 mg/kg", "summary_of_the_method": "(§3)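 Phase I screen in mice: ip dosing at 30, 100, 300 and 600 mg/kg in 30% PEG 400, read 0.5 h and 4 h after. Pentylenetetrazol given sc at CD97 (85 mg/kg). Protection means no clonic spasm of at least 5 s over 30 min. Scored ++++ to + for 30 to 600 mg/kg.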"}, "Mus musculus [6]": {"test_system": "Mus musculus", "experiment": "Anti-seizure activity was evaluated by Subcutaneous pentylenetetrazole seizure test at dose 300 mg/kg after 4.0 hours; ++ denotes antiseizure activity", "type": "functional, organism-based", "design": "dose 300 mg/kg", "summary_of_the_method": "as §3"}, "Mus musculus [7]": {"test_system": "Mus musculus", "experiment": "Median effective dose was evaluated by subcutaneous pentylenetetrazole seizure test through intraperitoneal administration", "type": "functional", "summary_of_the_method": "as §2"}, "Mus musculus [8]": {"species": "Mus musculus", "experiment": "Time to peak activity was evaluated by Maximal electroshock seizure test in hours", "type": "functional"}, "Mus musculus [9]": {"test_system": "Mus musculus", "experiment": "Anti-seizure activity was evaluated by Neurologic toxicity (rotarod test) at dose 600 mg/kg after 4.0 hours; + denotes neurotoxicity", "type": "functional, organism-based", "design": "dose 600 mg/kg", "summary_of_the_method": "(§4)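 Phase I neurotoxicity in mice by rotorod ataxia test. Compound given ip at 30, 100, 300 or 600 mg/kg in 30% PEG 400, read 0.5 h and 4 h after. Scored ++++ to + for toxicity at 30 to 600 mg/kg; - means no toxicity.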"}, "Mus musculus [10]": {"test_system": "Mus musculus", "experiment": "Anti-seizure activity was evaluated by Maximal electroshock seizure (MES) test at dose 100 mg/kg after 0.5 hours; +++ denotes antiseizure activity", "type": "functional, organism-based", "design": "dose 100 mg/kg", "summary_of_the_method": "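Phase I screen in mice: ip injection at 30, 100, 300 and 600 mg/kg in 30% PEG 400 (0.01 mL/g). Test run 0.5 h and 4 h after dosing. 60-Hz AC, 50 mA, via corneal electrodes for 0.2 s. Protection means abolition of hind-leg tonic extension. Scored ++++ to + for activity at 30 to 600 mg/kg.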"}, "Mus musculus [11]": {"test_system": "Mus musculus", "experiment": "Anti-seizure activity was evaluated by Neurologic toxicity (rotarod test) at dose 300 mg/kg after 0.5 hours; ++ denotes antiseizure activity", "type": "functional, organism-based", "design": "dose 300 mg/kg", "summary_of_the_method": "as §4"}, "Mus musculus [12]": {"test_system": "Mus musculus", "experiment": "Median toxic dose was evaluated by […] through intraperitoneal administration", "type": "functional"}, "Mus musculus [13]": {"test_system": "Mus musculus", "experiment": "Median Effective dose was evaluated by Maximal electroshock seizure (MES) test in mice by oral administration", "type": "functional"}, "Rattus norvegicus [14]": {"test_system": "Rattus norvegicus", "experiment": "Median Effective dose was evaluated by Subcutaneous pentylenetetrazole seizure test in Rats by oral administration up to 800 mg/kg;d= no protection", "type": "functional, organism-based", "design": "dose 800 mg/kg", "summary_of_the_method": "as §1, with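 “in rats. PTZ sc 85 mg/kg in mice, 70 mg/kg in rats. Toxicity by” for “in rats. Toxicity by”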"}, "Rattus norvegicus [15]": {"test_system": "Rattus norvegicus", "experiment": "Median Effective dose was evaluated by Maximal electroshock seizure (MES) test in Rats by oral administration", "type": "functional"}, "Mus musculus [16]": {"test_system": "Mus musculus", "experiment": "Inhibition of picrotoxin-induced seizures in mice by ip administration at 55-100 mg/kg (g= Maximum 62.5% protection)", "type": "functional, organism-based", "summary_of_the_method": "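Phase V differentiation in mice: test drug given ip at time of peak therapeutic effect, then the CD₉₇ of each convulsant (picrotoxin, bicuculline, strychnine) given ip as a 0.5% solution; observation 30 min for bicuculline and strychnine, 45 min for picrotoxin. Drug in 30% PEG 400, 0.01 mL/g. ED₅₀ with 95% confidence intervals from ≥3 points in the 10-90% protection range, groups of 6-12 mice.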"}, "Mus musculus [17]": {"test_system": "Mus musculus", "experiment": "Median lethal dose was evaluated by mortality after 24 hr through ip injection administration", "type": "functional", "summary_of_the_method": "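Mice were dosed ip in 30% PEG 400. Mortality was scored 24 h after injection in groups of eight. The 24-h LD₅₀ was derived as for the ED₅₀/TD₅₀, with 95% confidence intervals.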"}, "Rattus norvegicus [18]": {"test_system": "Rattus norvegicus", "experiment": "Time to peak effect in Rats was evaluated by Maximal electroshock seizure (MES) test in hours by oral administration", "type": "functional", "summary_of_the_method": "as §1, with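 “in rats. PTZ sc 85 mg/kg in mice, 70 mg/kg in rats. Toxicity by” for “in rats. Toxicity by”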"}, "Mus musculus [19]": {"test_system": "Mus musculus", "experiment": "[…] was evaluated by Neurologic toxicity (rotarod test) in mice by oral administration", "type": "functional", "summary_of_the_method": "as §1, with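 “in rats. PTZ sc 85 mg/kg in mice, 70 mg/kg in rats. Toxicity by” for “in rats. Toxicity by”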"}, "Mus musculus [20]": {"test_system": "Mus musculus", "experiment": "Time to peak effect in mice was evaluated by Subcutaneous pentylenetetrazole seizure test in hours by oral administration", "type": "functional", "summary_of_the_method": "as §1, with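 “in rats. PTZ sc 85 mg/kg in mice, 70 mg/kg in rats. Toxicity by” for “in rats. Toxicity by”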"}, "Mus musculus [21]": {"species": "Mus musculus", "experiment": "Median hypnotic dose was evaluated by loss of righting reflex", "type": "functional"}, "Mus musculus [22]": {"test_system": "Mus musculus", "experiment": "Time to peak effect in mice was evaluated by Maximal electroshock seizure (MES) test in hours by oral administration", "type": "functional", "summary_of_the_method": "as §1, with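 “in rats. PTZ sc 85 mg/kg in mice, 70 mg/kg in rats. Toxicity by” for “in rats. Toxicity by”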"}, "Mus musculus [23]": {"test_system": "Mus musculus", "experiment": "Time to peak effect in mice was evaluated by Neurologic toxicity (rotarod test) in hours by oral administration", "type": "functional", "summary_of_the_method": "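Oral dosing in mice in 30% PEG 400 (0.01 mL/g). Neurologic deficit was scored by the rotorod ataxia test, and the time of peak effect was given in hours.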"}, "Mus musculus [24]": {"test_system": "Mus musculus", "experiment": "Inhibition of seizures induced in mice by a convulsant dose of up to 100 mg/kg", "type": "functional, organism-based", "design": "dose 100 mg/kg", "summary_of_the_method": "(§5)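 Convulsant (bicuculline, picrotoxin, strychnine or PTZ) given at CD97 as a 0.5% solution. Observed 30 min (45 min for picrotoxin). PI uses ip mouse TD50.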"}, "Rattus norvegicus [25]": {"test_system": "Rattus norvegicus", "experiment": "Time to peak effect in Rats was evaluated by Subcutaneous pentylenetetrazole seizure test in hours by oral administration", "type": "functional", "summary_of_the_method": "as §1, with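 “in rats. PTZ sc 85 mg/kg in mice, 70 mg/kg in rats. Toxicity by” for “in rats. Toxicity by”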"}, "Rattus norvegicus [26]": {"test_system": "Rattus norvegicus", "experiment": "Time to peak effect in Rats was evaluated by Neurologic toxicity (rotarod test) in hours by oral administration", "type": "functional"}, "Rattus norvegicus [27]": {"test_system": "Rattus norvegicus", "experiment": "[…] was evaluated by […] by oral administration up to 3000 mg/kg", "type": "functional, organism-based", "design": "dose 3000 mg/kg"}, "Mus musculus [28]": {"test_system": "Mus musculus", "experiment": "Median Effective dose was evaluated by Subcutaneous pentylenetetrazole seizure test in mice by oral administration; c=No protection up to 300 mg/kg", "type": "functional, organism-based", "design": "dose 300 mg/kg", "summary_of_the_method": "as §1, with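 “in rats. PTZ sc 85 mg/kg in mice, 70 mg/kg in rats. Toxicity by” for “in rats. Toxicity by”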"}, "Mus musculus [29]": {"test_system": "Mus musculus", "experiment": "Median effective dose was evaluated by subcutaneous pentylenetetrazole seizure test through up to 300 mg/kg; g=no protection up to 33 mg/kg", "type": "functional, organism-based"}, "Mus musculus [30]": {"test_system": "Mus musculus", "experiment": "Inhibition of seizures induced in mice by a convulsant dose of strychnine through ip administration; f=No protection up to 100 mg/kg", "type": "functional, organism-based", "design": "dose 100 mg/kg", "summary_of_the_method": "as §5"}}, "note": "Active and inactive are the calls of the source. The calls are words filed in the database; no cut-off is given here.", "data": [{"compound": "O=C(Cc1cccc(Cl)c1)NS(=O)(=O)C(F)(F)F", "values": [{"measurement": "TPE", "setting": "Mus musculus [1]", "value": 0.5}, {"measurement": "PI", "setting": "Rattus norvegicus [2]", "value": 37}, {"measurement": "PI", "setting": "Rattus norvegicus [3]", "value": 7.2}, {"measurement": "ED50", "setting": "Mus musculus [4]", "value": 6.8, "unit": "mg/kg"}, {"measurement": "Activity", "setting": "Mus musculus [5]", "value": "Antiseizure activity"}, {"measurement": "Activity", "setting": "Mus musculus [6]", "value": "Antiseizure activity"}, {"measurement": "ED50", "setting": "Mus musculus [7]", "value": 35, "unit": "mg/kg"}, {"measurement": "TPE", "setting": "Mus musculus [8]", "value": 2}, {"measurement": "Activity", "setting": "Mus musculus [9]", "value": "Antiseizure activity"}, {"measurement": "Activity", "setting": "Mus musculus [10]", "value": "Antiseizure activity"}, {"measurement": "Activity", "setting": "Mus musculus [11]", "value": "Antiseizure activity"}, {"measurement": "TD50", "setting": "Mus musculus [12]", "value": 249, "unit": "mg/kg"}]}, {"compound": "O=C1NC(=O)C(c2ccccc2)(c2ccccc2)N1", "note": "[PHENYTOIN]", "values": [{"measurement": "ED50", "setting": "Mus musculus [13]", "value": 9, "unit": "mg/kg"}, {"measurement": "ED50", "setting": "Rattus norvegicus [14]", "value": "inactive"}, {"measurement": "ED50", "setting": "Rattus norvegicus [15]", "value": 30, "unit": "mg/kg"}, {"measurement": "TPE", "setting": "Mus musculus [1]", "value": 2}, {"measurement": "ED50", "setting": "Mus musculus [16]", "value": "Active"}, {"measurement": "LD50", "setting": "Mus musculus [17]", "value": 230, "unit": "mg/kg"}, {"measurement": "TPE", "setting": "Rattus norvegicus [18]", "value": 4, "unit": "h"}, {"measurement": "TD50", "setting": "Mus musculus [19]", "value": 87, "unit": "mg/kg"}, {"measurement": "TPE", "setting": "Mus musculus [20]", "value": 2, "unit": "h"}, {"measurement": "HD50", "setting": "Mus musculus [21]", "value": 178, "unit": "mg/kg"}, {"measurement": "TPE", "setting": "Mus musculus [22]", "value": 2, "unit": "h"}, {"measurement": "TPE", "setting": "Mus musculus [23]", "value": 2, "unit": "h"}, {"measurement": "ED50", "setting": "Mus musculus [24]", "value": "inactive"}, {"measurement": "TPE", "setting": "Rattus norvegicus [25]", "value": 4, "unit": "h"}, {"measurement": "TPE", "setting": "Rattus norvegicus [26]", "value": 0.5, "unit": "h"}, {"measurement": "TD50", "setting": "Rattus norvegicus [27]", "value": "inactive"}, {"measurement": "TPE", "setting": "Mus musculus [8]", "value": 2}, {"measurement": "ED50", "setting": "Mus musculus [28]", "value": "inactive"}, {"measurement": "ED50", "setting": "Mus musculus [29]", "value": "inactive"}, {"measurement": "ED50", "setting": "Mus musculus [30]", "value": "inactive"}]}]}
